Screening data: PubChem BioAssay, Johns Hopkins Ion Channel Center
KCNQ1 block: inhibitors of human KCNQ1 potassium channel | P51787 | CHO-K1 KCNQ1, FluxOR thallium flux fluorescence; stronger effect = higher value | B-score at 10 µM | 1.3% of 310,000 active | AID 2642;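 active = compounds whose thallium flux B-score, printed positive for inhibition, exceeds three library SD while starting fluorescence stays within three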;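 note: channel opened by potassium depolarization with thallium stimulus after 20 min compound exposure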
hERG rescue: hERG (human) protection from proarrhythmic block; 0.51% of 310,000 active; AID 1511; activation (rescue from dofetilide block), less the hit threshold, % at 10 µM; CHO-hERG, FluxOR thallium flux, dofetilide IC70 present; Q12809;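 active = activation above the mean of controls blocked by dofetilide plus 5 SD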;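 note: thallium influx through hERG after potassium depolarization seen as dye fluorescence rise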
KCNK9 block: blocks the human KCNK9 two-pore domain potassium channel. AID 488922. 1.2% of 310,000 active. B-score at 10 µM. HEK293 KCNK9, FluxOR thallium flux fluorescence; stronger effect = lower value;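 active = ratio B-score over 3 SD below the library mean, with starting fluorescence within 5 SD of its mean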;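 note: negative B-score means less thallium flux so channel inhibition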
Target sequence (Q9NPC2 whole entry, looked up, the tested form may be a part): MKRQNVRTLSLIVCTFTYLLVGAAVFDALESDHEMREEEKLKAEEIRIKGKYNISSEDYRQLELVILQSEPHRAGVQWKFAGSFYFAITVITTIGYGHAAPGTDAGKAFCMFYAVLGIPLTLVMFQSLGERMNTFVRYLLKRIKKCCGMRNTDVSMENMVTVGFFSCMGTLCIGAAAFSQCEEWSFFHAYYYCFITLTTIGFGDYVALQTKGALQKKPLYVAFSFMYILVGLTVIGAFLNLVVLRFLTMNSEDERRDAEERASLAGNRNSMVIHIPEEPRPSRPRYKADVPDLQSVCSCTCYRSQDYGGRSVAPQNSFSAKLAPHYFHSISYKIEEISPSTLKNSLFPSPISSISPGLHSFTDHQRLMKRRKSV
KCNQ1 pot: human KCNQ1 channel potentiation or activation. CHO-K1 KCNQ1, thallium flux FluxOR fluorescence; stronger effect = higher value. B-score at 10 µM. 0.35% of 310,000 active;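 active = fluorescence ratio B-score, a plate-corrected score, at least three library SD, with initial intensity B-score within 5 SD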
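assay system = CHO-K1 cells stably expressing KCNQ1 | medium = assay buffer, equal DMSO in all wells | timing = 37 °C overnight plating, 90-min dark dye load, 20-min compound pretreatment | measured by = kinetic FluxOR thallium fluorescence, 10-s 1-Hz baseline, 110-s post-stimulus read | measure = fluorescence change relative to baseline, converted to B score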
KCNK3 inh: human KCNK3 channel inhibition, primary screen | CHO-KCNK3 thallium flux, FluxOR fluorescence; stronger effect = lower value | B-score at 10 µM | 0.84% of 340,000 active | AID 602410;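 active = B-score under library mean minus 4 SD, starting fluorescence ratio at most library mean plus 5 SD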;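 note: more negative B-score means stronger inhibition of thallium flux through KCNK3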
KCNK9 block conf: human KCNK9 inhibitor confirmation; inhibition, % at 10 µM; shares compounds with KCNK9 block; 43% of 4,900 active; HEK293 KCNK9 cells, FluxOR thallium flux fluorescence; AID 492992;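 active = thallium signal inhibited by more than 5 SD of the compound-free buffer control wells, on both duplicate plates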
Kir21 sel: tests whether KCNK9 modulators also affect mouse Kir2.1; inhibition, % at 10 µM; Kir2.1 cells, FluxOR thallium flux fluorescence; AID 492993; 4% of 4,900 active; shares compounds with KCNK9 block;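 active = thallium signal drop more than 5 SD beyond the mean of the no-compound control wells, seen in both duplicate plates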;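 note: signal is fluorescence rise after thallium addition divided by baseline fluorescence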
KCNK9 uninduced: non-induced cell nonspecific activity of KCNK9 modulators; shares compounds with KCNK9 block; 40% of 4,900 active; non-induced KCNK9-HEK293, FluxOR thallium flux; inhibition, % at 10 µM;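 active = thallium signal drop beyond 5 SD of the untreated control mean, on both duplicate plates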
KCNK3 inh conf: confirmation of human KCNK3 two-pore domain potassium channel inhibitors. shares compounds with KCNK3 inh. CHO-KCNK3 thallium flux, FluxOR fluorescence; 0% buffer, 100% carvedilol maximal block. ratio percent of control, % at 10 µM. 99% of 2,400 active. AID 651638;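 active = ratio percent of control, averaged over triplicates, above buffer control mean plus 5 SD, cut at about 64% in these data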;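 note: ratio is the fluorescence rise from min to max over baseline after thallium stimulus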
KCNK3 uninduced: KCNK3 inhibitor counter-screen hit in non-induced cells. shares compounds with KCNK3 inh. non-induced KCNK3 parental cells, FluxOR thallium flux; stronger effect = lower value. thallium flux ratio (lower = more inhibition) at 10 µM. 40% of 2,400 active;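 active = thallium flux ratio, averaged over three wells, more than 5 SD below the buffer control mean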;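 note: host cells are CHO cells without KCNK3 induction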
Of the large screens only hits and unclear results are named; the others gave an inactive call (follow-up assays come after a bar, where shown). Hits are enriched below; roughly 3.1% of the tested compounds scored in any of these assays.

Cc1cccc(NC(=O)CSc2nnc(C)c(C)n2)c1	none
COc1cc(/C=C2\C(=O)N(c3ccccc3)N=C2C)ccc1Oc1ccc([N+](=O)[O-])cc1[N+](=O)[O-]	none (no result: KCNQ1 block, hERG rescue, KCNK9 block, KCNQ1 pot)
CCOC(=O)C(C)Sc1nc(-c2ccco2)cc(C(F)(F)F)c1C#N (centres undefined)	KCNK9 block -15.7, KCNK3 inh -12.1 | KCNK9 block conf 70.5% | Kir21 sel inactive | KCNK9 uninduced 44.0% | KCNK3 inh conf 97.7 | KCNK3 uninduced 0.131
CC(C)Oc1ccc(CNC(=O)c2ccc3c(c2)N(C)CCS3)cc1	none | KCNK9 block conf inactive | Kir21 sel inactive | KCNK9 uninduced inactive
COc1ccccc1/C=C/C=N\N1CCN(Cc2ccccc2Cl)CC1	none | KCNK9 block conf inactive | Kir21 sel inactive | KCNK9 uninduced inactive
Cc1cc(C)c2nc(C)cc(N/N=C/c3ccc(O)cc3)c2c1	KCNQ1 block 10, KCNK9 block -15, KCNK3 inh -12 | KCNK9 block conf 72% | Kir21 sel 36% | KCNK9 uninduced inactive | KCNK3 inh conf 135 | KCNK3 uninduced 0.12
CCC(CC)COC(=O)C(C#N)c1nc2ccccc2nc1N1CCOCC1 (centres undefined)	KCNK9 block -15.8, KCNK3 inh -11.6 | KCNK9 block conf 66.5% | Kir21 sel inactive | KCNK9 uninduced 49.0% | KCNK3 inh conf 104.3 | KCNK3 uninduced 0.128
N#Cc1ccc(-c2ccco2)nc1SCC(=O)c1ccc(Cl)cc1	KCNK9 block -8.3, KCNK3 inh -13 | KCNK9 block conf 44% | Kir21 sel inactive | KCNK9 uninduced 38% | KCNK3 inh conf 146 | KCNK3 uninduced 0.14
CN(CC(=O)Nc1cccc(C(F)(F)F)c1)Cc1ccccc1	KCNK9 block -14.9, KCNK3 inh -12.5 | KCNK9 block conf 63.5% | Kir21 sel inactive | KCNK9 uninduced 41.0% | KCNK3 inh conf 106.3 | KCNK3 uninduced inactive
CC1CCc2sc3nc(NCc4ccco4)n4ncnc4c3c2C1 (centres undefined)	none
CC(C)c1ccccc1NC(=O)c1cccc(NC(=O)c2ccccc2)c1	KCNK9 block -10.1, KCNK3 inh -10.5 | KCNK9 block conf 40.5% | Kir21 sel inactive | KCNK9 uninduced inactive | KCNK3 inh conf 105.7 | KCNK3 uninduced inactive
CCCc1nc(SCC(=O)c2ccc(OC)cc2)c2ccccc2n1	KCNK9 block -18.6, KCNK3 inh -10.9 | KCNK9 block conf 78.0% | Kir21 sel inactive | KCNK9 uninduced 27.0% | KCNK3 inh conf 107.7 | KCNK3 uninduced 0.158
Cc1ccc(OCCOC(=O)c2c(-c3ccccc3)noc2C)cc1	KCNK9 block -6.7, KCNK3 inh -8.8 | KCNK3 inh conf 101 | KCNK3 uninduced inactive
COc1cccc(CN2CCCC(C(=O)c3ccc4c(c3)OCO4)C2)c1OC (centres undefined)	none
COc1ccc(OCc2n(CC(=O)OC3CC(C)CCC3C(C)C)c3ccccc3[n+]2C)cc1 (centres undefined)	KCNQ1 block 10, KCNK9 block -14, KCNK3 inh -10 | KCNK9 block conf 70% | Kir21 sel 79% | KCNK9 uninduced inactive | KCNK3 inh conf 112 | KCNK3 uninduced inactive
CC(=O)N(CCC(c1ccccc1)c1ccco1)Cc1cccs1 (centres undefined)	KCNK9 block -12, KCNK3 inh -10 | KCNK9 block conf 56% | Kir21 sel inactive | KCNK9 uninduced 30% | KCNK3 inh conf 94 | KCNK3 uninduced inactive
NCCc1c(-c2ccccc2)n(-c2ccccc2)c2ccccc12	KCNQ1 block 13, KCNK9 block -9.9 | KCNK9 block conf 54% | Kir21 sel 62% | KCNK9 uninduced 36% | KCNK3 inh conf 136 | KCNK3 uninduced inactive
Cc1ccc(S(=O)(=O)N2CCCCC2)cc1NC(=O)COC(=O)Cc1ccc(Cl)cc1	none | KCNK9 block conf inactive | Kir21 sel inactive | KCNK9 uninduced inactive
